From ChEMBL document CHEMBL4261579, “β-amino alcohols and their respective 2-phenyl-N-alkyl aziridines as potential DNA minor groove binders” (Eur J Med Chem, 2018) come the findings set out here.

The structures appear in SMILES notation.

System in the first data set: not listed separately
In words: Antiproliferative activity against human MCF10 cells after 48 hrs by MTT assay.
Details: not given
The class given is cell-based. In outline:
(§1)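 MCF-10, MCF-7 or MDA-MB-231 cells, 5.0×10^5 cells seeded and grown 24 h, then exposed 48 h at 37°C to serial dilutions from 500 to 3.9 μM (DMSO 0,5%). Read-out by MTT (2.0 mg/mL in PBS), formazan dissolved in DMSO, absorbance at 570 nm. Viability is given as % of untreated cells, with IC50 from curve fitting. Mean of triplicates.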
What is called CC50 is the concentration giving 50% cytotoxicity. Read a low CC50 as harm at low concentration. Consider `OC(CNc1ccccc1)c1ccccc1` (stereo unspecified), for which it took 316 µM to reach half-maximal cytotoxicity (CC50 at 48 h).

Regarding `OC(CNCCCCc1ccccc1)c1ccccc1` (stereo unspecified), half-maximal cytotoxicity (CC50 at 48 h) was put at 107 µM. Compared with the last compound, the CC50 at 48 h is about 3-fold lower.

The compound `OC(CNCCc1ccccc1)c1ccccc1` (stereo unspecified) yielded a CC50 at 48 h of 198 µM.

`c1ccc(CCCCN2CC2c2ccccc2)cc1` (stereo unspecified) returned a CC50 at 48 h of 43.3 µM.

`OC(CNCc1ccccc1)c1ccccc1` (stereo unspecified) showed a CC50 at 48 h of 202 µM.

The compound `c1ccc(CCN2CC2c2ccccc2)cc1` (stereo unspecified) returned a CC50 at 48 h of 37.6 µM.

`c1ccc(CCCN2CC2c2ccccc2)cc1` (stereo unspecified) registered a CC50 at 48 h of 35.4 µM.

Consider `c1ccc(CN2CC2c2ccccc2)cc1` (stereo unspecified), for which the CC50 at 48 h is 41 µM. This CC50 at 48 h and that of the compound before are within 1.5-fold of each other.

The compound `OC(CNCCCc1ccccc1)c1ccccc1` (stereo unspecified) had a CC50 at 48 h of 196 µM. Against the preceding compound, the CC50 at 48 h is about 4.8-fold higher.

The compound `CCCCNCC(O)c1ccccc1` (stereo unspecified) displayed a CC50 at 48 h of 188 µM. The CC50 at 48 h values of the last two compounds are within 1.5-fold of each other.

`OC(CNCCCCc1ccccc1)c1ccc(Br)cc1` (stereo unspecified) yielded a CC50 at 48 h of 58.5 µM. This CC50 at 48 h lies about 3.2-fold lower than the previous one.

As to `OC(CNCc1ccccc1)c1ccc(Br)cc1` (stereo unspecified), it took 116 µM to reach half-maximal cytotoxicity (CC50 at 48 h).

Another data set relates to MCF7. Description: Antiproliferative activity against human MCF7 cells after 48 hrs by MTT assay. The format is functional, cell-based. The conditions noted are these: MCF7, 48 h. Put shortly: as §1
What is called IC50 is the concentration needed to halve the response being measured. For `OC(CNc1ccccc1)c1ccccc1` (stereo unspecified), the IC50 turned out to be 236 µM.

`OC(CNCCCCc1ccccc1)c1ccccc1` (stereo unspecified) yielded an IC50 of 37.2 µM.

`OC(CNCCc1ccccc1)c1ccccc1` (stereo unspecified) showed an IC50 of 318 µM.

In the case of `c1ccc(CCCCN2CC2c2ccccc2)cc1` (stereo unspecified), inhibition was half-maximal at 24.7 µM (IC50). This IC50 lies about 13-fold lower than the previous one.

Consider `OC(CNCc1ccccc1)c1ccccc1` (stereo unspecified), for which the IC50 is 210 µM.

For the compound `c1ccc(CCN2CC2c2ccccc2)cc1` (stereo unspecified), the IC50 turned out to be 170 µM.

As to `c1ccc(CCCN2CC2c2ccccc2)cc1` (stereo unspecified), the IC50 amounted to 24.5 µM.

As for `c1ccc(CN2CC2c2ccccc2)cc1` (stereo unspecified), half-maximal inhibition (IC50) required 27.8 µM. The IC50 values of the last two compounds are within 1.5-fold of each other.

Take `OC(CNCCCc1ccccc1)c1ccccc1` (stereo unspecified): the IC50 amounted to 96.4 µM.

`CCCCNCC(O)c1ccccc1` (stereo unspecified) gave an IC50 of 280 µM. Against the preceding compound, the IC50 is about 2.9-fold higher.

`OC(CNCCCCc1ccccc1)c1ccc(Br)cc1` (stereo unspecified): 14.5 µM corresponded to half-maximal inhibition (IC50).

In turn, `OC(CNCc1ccccc1)c1ccc(Br)cc1` (stereo unspecified) came in with an IC50 of 53 µM.

Another data set relates to MDA-MB-231. In words: Antiproliferative activity against human MDA-MB-231 cells after 48 hrs by MTT assay. The class given is functional, cell-based. The conditions noted are these: MDA-MB-231, 48 h. In outline: as §1
For `OC(CNc1ccccc1)c1ccccc1` (stereo unspecified), the IC50 stood at 237 µM.

In the case of `OC(CNCCCCc1ccccc1)c1ccccc1` (stereo unspecified), 50.8 µM corresponded to half-maximal inhibition (IC50). Against the preceding compound, the IC50 is about 4.7-fold lower.

`OC(CNCCc1ccccc1)c1ccccc1` (stereo unspecified): the IC50 was 190 µM. Compared with the last compound, the IC50 is about 3.7-fold higher.

Take `c1ccc(CCCCN2CC2c2ccccc2)cc1` (stereo unspecified): the IC50 was 11.1 µM.

Compound `OC(CNCc1ccccc1)c1ccccc1` (stereo unspecified) came in with an IC50 of 225 µM.

`c1ccc(CCN2CC2c2ccccc2)cc1` (stereo unspecified) came in with an IC50 of 19 µM. This IC50 lies about 12-fold lower than the previous one.

`c1ccc(CCCN2CC2c2ccccc2)cc1` (stereo unspecified) displayed an IC50 of 19.9 µM.

In turn, `c1ccc(CN2CC2c2ccccc2)cc1` (stereo unspecified) registered an IC50 of 40.4 µM.

`OC(CNCCCc1ccccc1)c1ccccc1` (stereo unspecified): the IC50 came out at 102 µM.

Turning to `CCCCNCC(O)c1ccccc1` (stereo unspecified), the IC50 came out at 259 µM.

`OC(CNCCCCc1ccccc1)c1ccc(Br)cc1` (stereo unspecified) registered an IC50 of 22.7 µM.

`OC(CNCc1ccccc1)c1ccc(Br)cc1` (stereo unspecified) had an IC50 of 73.9 µM.

System in a further data set: not listed separately
Description: Selectivity index, ratio of CC50 for human MCF10 cells to IC50 for human MCF7 cells. The class given is toxicity. The conditions noted are these: MCF10 cells versus MCF7 cells, read-out: Ratio CC50/IC50.
For the compound `OC(CNc1ccccc1)c1ccccc1` (stereo unspecified), the selectivity ratio amounted to 1.33.

On to `OC(CNCCCCc1ccccc1)c1ccccc1` (stereo unspecified), for which the selectivity ratio is 2.88.

For `OC(CNCCc1ccccc1)c1ccccc1` (stereo unspecified), the selectivity ratio was found to be 0.62.

Turning to `c1ccc(CCCCN2CC2c2ccccc2)cc1` (stereo unspecified), the selectivity ratio was determined as 1.83.

Consider `OC(CNCc1ccccc1)c1ccccc1` (stereo unspecified), for which the selectivity ratio is 0.96.

As for `c1ccc(CCN2CC2c2ccccc2)cc1` (stereo unspecified), the selectivity ratio came out at 0.2.

Consider `c1ccc(CCCN2CC2c2ccccc2)cc1` (stereo unspecified), for which the selectivity ratio stood at 1.44.

Take `c1ccc(CN2CC2c2ccccc2)cc1` (stereo unspecified): the selectivity ratio was determined as 1.47.

For `OC(CNCCCc1ccccc1)c1ccccc1` (stereo unspecified), the selectivity ratio is 2.02.

With `CCCCNCC(O)c1ccccc1` (stereo unspecified), the selectivity ratio turned out to be 0.67.

On to `OC(CNCCCCc1ccccc1)c1ccc(Br)cc1` (stereo unspecified), for which the selectivity ratio was found to be 4.04.

For the compound `OC(CNCc1ccccc1)c1ccc(Br)cc1` (stereo unspecified), the selectivity ratio is 2.18.

System in a further data set: not listed separately
In words: Selectivity index, ratio of CC50 for human MCF10 cells to IC50 for human MDA-MB-231 cells. The format is toxicity. The conditions noted are these: MCF10 cells versus MDA-MB-231 cells, read-out: Ratio CC50/IC50.
As to `OC(CNc1ccccc1)c1ccccc1` (stereo unspecified), the selectivity ratio was 1.33.

For the compound `OC(CNCCCCc1ccccc1)c1ccccc1` (stereo unspecified), the selectivity ratio came out at 2.11.

With `OC(CNCCc1ccccc1)c1ccccc1` (stereo unspecified), the selectivity ratio was 1.04.

In the case of `c1ccc(CCCCN2CC2c2ccccc2)cc1` (stereo unspecified), the selectivity ratio is 4.08.

As for `OC(CNCc1ccccc1)c1ccccc1` (stereo unspecified), the selectivity ratio stood at 0.89.

Regarding `c1ccc(CCN2CC2c2ccccc2)cc1` (stereo unspecified), the selectivity ratio was 1.97.

In the case of `c1ccc(CCCN2CC2c2ccccc2)cc1` (stereo unspecified), the selectivity ratio is 1.77.

Consider `c1ccc(CN2CC2c2ccccc2)cc1` (stereo unspecified), for which the selectivity ratio is 1.01.

On to `OC(CNCCCc1ccccc1)c1ccccc1` (stereo unspecified), for which the selectivity ratio worked out at 1.92.

Turning to `CCCCNCC(O)c1ccccc1` (stereo unspecified), the selectivity ratio is 0.72.

For the compound `OC(CNCCCCc1ccccc1)c1ccc(Br)cc1` (stereo unspecified), the selectivity ratio came out at 2.57.

Take `OC(CNCc1ccccc1)c1ccc(Br)cc1` (stereo unspecified): the selectivity ratio came out at 1.56.

A further data set deals with Calf thymus DNA. Description: Binding affinity to calf thymus DNA at 10^-6 mol/L after 5 mins by UV/Visible spectrophotometric method. The class given is nucleic-acid assay. The conditions noted are these: Bos taurus. Put shortly:
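Calf-thymus DNA dissolved in Tris buffer (5 mM Tris-HCl, 50 mM NaCl, pH 7.4), stirred about 12 h, A260/A280 1.86, quantified at 260 nm (ε 6600 M⁻¹ cm⁻¹). Kb was taken from a Benesi-Hildebrand fit.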
Regarding `OC(CNCCCCc1ccccc1)c1ccccc1` (stereo unspecified), the Kb is 1.59 ×10⁵ /M.

A further data set concerns MDA-MB-231. Description: Induction of apoptosis in human MDA-MB-231 cells assessed as necrotic cells after 48 hrs by Annexin V/FITC-propidium iodide staining-based flow cytometric analysis (reference value: 7.2%).
Details: not given
(In flow cytometry, cells or beads pass a laser one at a time.)
In the case of `c1ccc(CCCCN2CC2c2ccccc2)cc1` (stereo unspecified), the Activity is on record as 3.3%.

On to `OC(CNCCCCc1ccccc1)c1ccc(Br)cc1` (stereo unspecified), for which the Activity amounted to 6.7%.

The test system of a further data set is MDA-MB-231. Description: Induction of apoptosis in human MDA-MB-231 cells assessed as late apoptotic cells after 48 hrs by Annexin V/FITC-propidium iodide staining-based flow cytometric analysis (reference value: 10.7%).
Details: not given
Consider `c1ccc(CCCCN2CC2c2ccccc2)cc1` (stereo unspecified), for which the Activity is recorded as 40%.

With `OC(CNCCCCc1ccccc1)c1ccc(Br)cc1` (stereo unspecified), the Activity is on record as 56.8%.

The next data set deals with MDA-MB-231. In words: Induction of apoptosis in human MDA-MB-231 cells assessed as early apoptotic cells after 48 hrs by Annexin V/FITC-propidium iodide staining-based flow cytometric analysis (reference value: 9.0%).
Details: not given
Turning to `OC(CNCCCCc1ccccc1)c1ccc(Br)cc1` (stereo unspecified), the Activity was determined as 33.6%.
